From ChEMBL document CHEMBL4190227, “Syntheses, toxicities and anti-inflammation of H2S-donors based on non-steroidal anti-inflammatory drugs” (Eur J Med Chem, 2017) come the findings set out here.

Data set [1] is filed under the species Danio rerio. The data set can be described thus: Effect on locomotor activity in wild type AB zebrafish larvae assessed as decrease in total swimming distance at 10 uM measured for 5 mins at 144 hrs post fertilization by visible light test. In kind it is ADME, organism-based. As to conditions: in vivo.
The test system of data set [2] is RAW264.7. The data set can be described thus: Antiinflammatory activity in mouse RAW264.7 cells assessed as increase in LPS-induced IL10 levels at 10 to 100 uM incubated for 24 hrs post LPS induction by ELISA. It counts as functional, cell-based. In outline: (§1)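 LPS (1 μg/mL) for 4 h, then compound at 10, 50, 100 μM for 24 h; cells lysed in RIPA, spun 12,000×g 10 min, protein normalised by BCA to 0.1 mg/mL; target (TNF-α, HO-1, IL-10 or COX-2) quantified by sandwich ELISA kit with mouse-specific polyclonal antibodies; four independent experiments.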
For orientation: ELISA stands for enzyme-linked immunosorbent assay.

Data set [3] is filed under the species Danio rerio. The data set can be described thus: Toxicity in AB zebrafish embryo assessed as reduction in number of embryos alive at 120 hrs post fertilization by dissecting light microscopic analysis. As to conditions: in vivo. It counts as organism-based. Summed up: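 Wild-type AB embryos, 100 per group split into three replicates, one per well in 200 μL test solution, plates sealed; DMF vehicle control (1:1000); mortality recorded at 24–168 hpf intervals; three independent experiments, mean ± SD.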

Data set [4] has as its system RAW264.7. The data set can be described thus: Antiinflammatory activity in mouse RAW264.7 cells assessed as increase in IL10 levels at 10 to 100 uM measured after 24 hrs in absence of LPS by ELISA. It counts as functional, cell-based. In outline:
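Macrophages exposed 24 h to 10, 50, 100 μM without LPS; lysates (RIPA, 12,000×g spin) normalised by BCA to 0.1 mg/mL protein; IL-10 measured by mouse-specific sandwich ELISA kit; four independent experiments, mean ± SD.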

Data set [5] has as its system RAW264.7. The data set can be described thus: Antiinflammatory activity in mouse RAW264.7 cells assessed as increase in LPS-induced HO-1 expression at 100 uM incubated for 24 hrs post LPS induction by ELISA relative to contol. In kind it is functional. Summed up: as §1
The target in data set [6] is T1, Nitric oxide synthase, inducible (Mus musculus) (UniProt P29477).
T1 sequence (whole entry): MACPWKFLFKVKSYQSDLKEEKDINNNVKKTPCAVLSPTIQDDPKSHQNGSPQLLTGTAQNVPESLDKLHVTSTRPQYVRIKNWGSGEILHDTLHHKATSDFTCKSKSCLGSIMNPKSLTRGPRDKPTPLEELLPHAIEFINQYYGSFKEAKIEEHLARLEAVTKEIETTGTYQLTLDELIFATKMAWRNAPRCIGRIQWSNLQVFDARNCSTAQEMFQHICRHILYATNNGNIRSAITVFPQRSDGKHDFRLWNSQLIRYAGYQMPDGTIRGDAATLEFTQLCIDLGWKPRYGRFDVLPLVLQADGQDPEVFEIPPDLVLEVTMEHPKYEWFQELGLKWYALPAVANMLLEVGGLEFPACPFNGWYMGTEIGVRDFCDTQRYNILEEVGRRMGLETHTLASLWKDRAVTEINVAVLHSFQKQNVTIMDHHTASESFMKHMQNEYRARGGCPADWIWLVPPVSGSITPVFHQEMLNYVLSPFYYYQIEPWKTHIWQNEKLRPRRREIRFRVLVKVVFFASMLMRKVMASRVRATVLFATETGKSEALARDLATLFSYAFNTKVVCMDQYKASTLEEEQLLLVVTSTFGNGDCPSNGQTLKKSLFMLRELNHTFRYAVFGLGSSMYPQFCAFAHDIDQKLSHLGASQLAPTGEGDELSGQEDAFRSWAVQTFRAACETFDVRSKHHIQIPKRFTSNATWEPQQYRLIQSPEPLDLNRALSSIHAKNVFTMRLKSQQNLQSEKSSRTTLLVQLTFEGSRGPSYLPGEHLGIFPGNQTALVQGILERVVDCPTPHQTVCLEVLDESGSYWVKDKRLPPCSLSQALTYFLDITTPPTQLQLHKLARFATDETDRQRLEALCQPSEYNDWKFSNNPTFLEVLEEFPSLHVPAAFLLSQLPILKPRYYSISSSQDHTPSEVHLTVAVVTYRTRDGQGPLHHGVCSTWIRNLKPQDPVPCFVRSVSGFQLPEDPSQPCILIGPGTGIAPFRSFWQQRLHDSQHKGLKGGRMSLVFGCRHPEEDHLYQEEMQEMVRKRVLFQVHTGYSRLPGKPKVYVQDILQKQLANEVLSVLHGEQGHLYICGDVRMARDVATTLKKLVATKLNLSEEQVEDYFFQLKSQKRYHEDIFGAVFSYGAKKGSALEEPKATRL
The data set can be described thus: Inhibition of iNOS in mouse RAW264.7 cells assessed as reduction in LPS-induced NO production administered for 24 hrs post LPS induction by Griess method. In kind it is cell-based. In outline:
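RAW264.7 cells stimulated with LPS 1 μg/mL for 4 h, then compound (10, 50, 100 μM) for 24 h; culture medium reacted with Griess reagents I and II, absorbance 570 nm; nitrite from sodium nitrite standard curve (0–100 μM in medium); four independent experiments, mean ± SD.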
For orientation: The Griess reaction detects nitrite, a stable product of nitric oxide.

The test system of data set [7] is L02. Kind of data set: Cytotoxicity against human LO2 cells assessed as reduction in cell survival after 24 hrs by MTT assay. In kind it is cell-based. As to conditions: L02, 24 h. (In general: Tetrazolium dyes change colour on reduction, which living cells bring about.)
For data set [8], the species on record is Danio rerio. The data set can be described thus: Toxicity in AB zebrafish embryo assessed as reduction in embryonic spontaneous movement frequency per minute at 0.5 uM measured at 24 hrs post fertilization by stereoscopic dissecting light microscopic analysis. It counts as organism-based. As to conditions: in vivo. Summed up:
(§2)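 AB embryos exposed from 4 to 24 hpf to compound (0.5–20 μM) or DMF vehicle (1:1000); ten embryos per group chosen randomly; spontaneous movement recorded under stereoscopic dissecting microscope, frequency per min counted at 24 hpf; three independent experiments, mean ± SD.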

The species named for data set [9] is Danio rerio. Kind of data set: Toxicity in AB zebrafish embryo assessed as effect on hatching rate of embryos at 0.5 to 1 uM measured at 48 hrs post fertilization by dissecting light microscopic analysis. In kind it is organism-based. As to conditions: in vivo. Summed up: (§3)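 AB embryos exposed from 4 to 72 hpf to compound (0.5–20 μM) or DMF vehicle (1:1000), one embryo per well; hatch rate scored at 48 hpf; n=100 per group in three replicates; three independent experiments, mean ± SD.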

Data set [10] has as its system HepG2. Kind of data set: Cytotoxicity against human HepG2 cells assessed as reduction in cell survival after 24 hrs by MTT assay. As to conditions: HepG2, 24 h. It counts as cell-based.
In data set [11] the test system is RAW264.7. Kind of data set: Antiinflammatory activity in mouse RAW264.7 cells assessed as increase in LPS-induced HO-1 expression incubated for 24 hrs post LPS induction by ELISA. In kind it is functional, cell-based. Summed up:
as §1

Data set [12] is filed under the species Danio rerio. Kind of data set: Effect on locomotor activity in wild type AB zebrafish larvae assessed as decrease in total swimming distance at 0.5 to 1 uM measured for 5 mins at 144 hrs post fertilization by visible light test. In kind it is ADME, organism-based. The note with it: in vivo.
In data set [13] the test system is RAW264.7. Kind of data set: Antiinflammatory activity in mouse RAW264.7 cells assessed as reduction in LPS-induced TNFalpha levels incubated for 24 hrs post LPS induction by ELISA. In kind it is functional, cell-based. Summed up: as §1
For data set [14], the species on record is Danio rerio. Kind of data set: Toxicity in AB zebrafish embryo assessed as reduction in embryonic spontaneous movement frequency per minute measured at 24 hrs post fertilization by stereoscopic dissecting light microscopic analysis. It counts as organism-based. As to conditions: in vivo. In outline:
as §2

For data set [15], the species on record is Danio rerio. Kind of data set: Toxicity in AB zebrafish embryo assessed as reduction in hatching rate of embryos at 5 to 20 uM measured at 48 hrs post fertilization by dissecting light microscopic analysis. It counts as organism-based. The note with it: in vivo. Summed up:
as §3

The species named for data set [16] is Danio rerio. The data set can be described thus: Toxicity in AB zebrafish embryo assessed as reduction in hatching rate of embryos measured at 48 hrs post fertilization by dissecting light microscopic analysis. It counts as organism-based. As to conditions: in vivo. In outline: as §3

Activity calls are given as the source filed them. The calls are words filed in the database; no cut-off is given here.

By IC50 is commonly meant the midpoint of a concentration-inhibition curve.

As for `CC(=O)Nc1ccc(OC(=O)CCCCC2CCSS2)cc1` (configuration not stated), the Activity result is “Toxic” in data set [1]; “Dose-dependent effect” in data set [3]; “Non-Toxic” in [8]; “Non-Toxic” in [9]; “Dose-dependent effect” in data set [11]; “Non-Toxic” in data set [12]. In addition, the Activity result in data set [13] is “Dose-dependent effect”; in data set [14] it was “Dose-dependent effect”; in data set [15], “Toxic”; in data set [16], “Dose-dependent effect”. The outcome in data set [2] and in [4] was Active. Moreover, the “fold change (FC)” value in data set [5] is “<=2”. Besides, the inhibition entry in [6] was “Dose-dependent effect”. Moreover, the results for the IC50 in data set [7] and in data set [10] were 1790 µM and 966 µM, respectively.

For `CC(C)Cc1ccc(C(C)C(=O)Oc2ccc(C(N)=S)cc2)cc1` (configuration not stated), the Activity result in data set [1] is “Toxic”; in data set [3], “Dose-dependent effect”; in data set [8], “Non-Toxic”; in data set [9], “Non-Toxic”; in [11] it was “Dose-dependent effect”; in data set [12] it was “Non-Toxic”. The Activity result is “Dose-dependent effect” in [13], “Dose-dependent effect” in [14], “Toxic” in data set [15] and “Dose-dependent effect” in data set [16]. For the same compound, the result in data set [2] and in [4] was Active. In [5], the “fold change (FC)” value was over 3. In [6], the inhibition result was “Dose-dependent effect”. Further, the results for the IC50 in [7] and in data set [10] were 221 µM and 89.3 µM, respectively.
